Screens from PubChem BioAssay.
iPSC survival up: enhancers of single-cell hiPSC survival, primary screen, ATPlite luminescence; 100% = ROCK inhibitor wells, 0% = DMSO; survival enhancement, % at 20 µM; 0.044% of 360,000 active; AID 602274, 2012; in the data active means survival enhancement above about 18%;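 further: cells exposed to compounds for 16 hours before the ATP read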
SENP1 inh: human SENP1 catalytic domain inhibitors, primary screen, biochemical, FRET, uHTS; recombinant SENP1 catalytic domain, CyPet-SUMO1-YPet FRET cleavage; inhibition, % at 10 µM; 0.21% of 360,000 active; AID 624204, 2012;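 active means inhibition at least 30% at 10 µM, raw YFP signal under a set limit, fluorescence ratio 0.5 to 1.5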;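 further: 0% = enzyme with DMSO and 100% = no enzyme wells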
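Assay system – human recombinant His6-tagged SENP1 catalytic domain enzyme · Input – SENP1 enzyme, 20 pM final · Buffer or medium – Tris pH 8 buffer plus EDTA, NaCl, BME, BSA, NP40, catalase · Schedule – 50 min reaction at room temperature · Technique – FRET read of cyan and yellow fluorescence · Control set – no-enzyme wells low, DMSO-plus-enzyme wells high control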
ABCB6 inh 2: ABCB6 transporter inhibitors, primary screen, K562-ABCB6 cells, flow cytometry, MLPCN library; ATP-binding cassette sub-family B member 6 (Homo sapiens), Q9NP58; fluorescence ratio to DMSO, % at 10 µM; 0.19% of 360,000 active; K562-ABCB6 porphyrin accumulation, 1 h; hits give low values; AID 602162, 2011;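 active means fluorescence ratio to DMSO below 75%, the collection mean minus 3 SD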;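 further: signal is porphyrin accumulated inside mitochondria; 100% equals median channel fluorescence of DMSO control wells; lower ratio means ABCB6 inhibition with less porphyrin fluorescence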
Target sequence (Q9NP58 whole entry, looked up): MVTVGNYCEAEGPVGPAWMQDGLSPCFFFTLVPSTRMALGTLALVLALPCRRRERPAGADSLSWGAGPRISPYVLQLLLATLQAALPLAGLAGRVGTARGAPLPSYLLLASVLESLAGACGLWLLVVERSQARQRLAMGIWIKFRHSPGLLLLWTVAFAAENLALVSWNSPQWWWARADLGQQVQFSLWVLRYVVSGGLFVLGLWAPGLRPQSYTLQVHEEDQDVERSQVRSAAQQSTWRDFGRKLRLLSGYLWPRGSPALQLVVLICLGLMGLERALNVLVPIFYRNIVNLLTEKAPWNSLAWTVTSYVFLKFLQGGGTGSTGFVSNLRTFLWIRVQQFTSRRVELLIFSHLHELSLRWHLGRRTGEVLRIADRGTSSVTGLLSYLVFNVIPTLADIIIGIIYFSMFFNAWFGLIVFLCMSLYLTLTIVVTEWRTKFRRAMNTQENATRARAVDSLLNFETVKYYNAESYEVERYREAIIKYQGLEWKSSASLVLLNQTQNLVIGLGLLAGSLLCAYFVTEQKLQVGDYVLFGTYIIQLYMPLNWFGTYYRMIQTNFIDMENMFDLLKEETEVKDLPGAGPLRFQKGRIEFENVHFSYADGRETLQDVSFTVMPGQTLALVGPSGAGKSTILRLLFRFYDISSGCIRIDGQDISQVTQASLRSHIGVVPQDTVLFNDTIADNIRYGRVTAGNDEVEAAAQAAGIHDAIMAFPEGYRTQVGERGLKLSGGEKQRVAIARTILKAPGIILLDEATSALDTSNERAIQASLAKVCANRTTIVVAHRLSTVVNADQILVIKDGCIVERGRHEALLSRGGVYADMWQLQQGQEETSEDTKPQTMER
FAS-TE inh: FAS thioesterase domain inhibitors, primary screen, biochemical, fluorescence intensity, uHTS. Fatty acid synthase (Homo sapiens), P49327. recombinant FAS-TE, OMFH fluorogenic substrate, fluorescence endpoint. inhibition, % at 15 µM. 0.67% of 360,000 active;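 active means compounds whose normalised, plate-corrected inhibition of enzyme fluorescence in the single-dose primary screen is 50% or more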;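 further: 0% = DMSO with enzyme and 100% = substrate without enzyme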
SENP1 inh conf: human SENP1 catalytic domain inhibitors, confirmation, biochemical, FRET endpoint, single concentration | inhibition, % at 10 µM | AID 651678, 2012 | 34% of 520 active | shares compounds with SENP1 inh | recombinant SENP1, CyPet-SUMO1-YPet FRET cleavage; in the data active means inhibition mostly above about 35%, no sharp cut-off; inactive means mostly below about 32%;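 further: 0% = enzyme with DMSO and 100% = no enzyme control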
SENP1 kinetic: human SENP1 catalytic domain inhibitors, confirmation, biochemical, kinetic FRET, single concentration. shares compounds with SENP1 inh. recombinant SENP1, CyPet-SUMO1-YPet FRET kinetic cleavage. inhibition, % at 10 µM. 26% of 520 active; in the data active means inhibition mostly above about 32%, no sharp cut-off; inactive means mostly below about 29%;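 further: 0% = DMSO with enzyme and 100% = no enzyme substrate only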
Active calls of the source: *. Compounds with a hit are over-represented: about 1.1% of the library has one in this group of screens.

COc1ccc([N+](=O)[O-])cc1NC(=O)CCN1CCOCC1 was read as iPSC survival up 0, SENP1 inh -3, ABCB6 inh 2 98 and FAS-TE inh 10.
For COc1ccc2nc3ccccc3nc2c1NC(=O)c1ccc(Br)cc1 the results were iPSC survival up 2, SENP1 inh 92*, ABCB6 inh 2 108, FAS-TE inh -7, SENP1 inh conf 105* and SENP1 kinetic 60*.
Cc1cc(O)ccc1N1C(=O)c2cccc3cc([N+](=O)[O-])cc(c23)C1=O was read as iPSC survival up -1, SENP1 inh 36*, ABCB6 inh 2 105, FAS-TE inh -3, SENP1 inh conf 13 and SENP1 kinetic 6.
`COc1ccc(-c2nc3ncccn3c2Nc2ccc3c(c2)OCCO3)cc1` gave iPSC survival up -2, SENP1 inh 32*, ABCB6 inh 2 98, FAS-TE inh 2, SENP1 inh conf -11 and SENP1 kinetic 7.
Screening COc1ccccc1C(=O)Nc1ccnn1C1CCN(Cc2cnn(C)c2C)CC1 returned iPSC survival up 1, SENP1 inh 0, ABCB6 inh 2 96 and FAS-TE inh -8.
Screening COc1ccc(-c2ccc3c(c2)S(=O)(=O)c2cccc(C(=O)NCCOc4ccccc4Cl)c2C3=O)cc1OC returned iPSC survival up -2, SENP1 inh 29*, ABCB6 inh 2 92, FAS-TE inh -11, SENP1 inh conf 14 and SENP1 kinetic 16.
For COc1cccc(C2CC(C(F)(F)F)n3nc(C(=O)Nc4c(C)n(C)n(-c5ccccc5)c4=O)cc3N2)c1 (stereo not drawn) the results were iPSC survival up 0, SENP1 inh 27*, ABCB6 inh 2 104, FAS-TE inh -2, SENP1 inh conf 13 and SENP1 kinetic 7.
Screening COC(=O)c1cc(C(=O)OCC(=O)NC2CCS(=O)(=O)C2)cc([N+](=O)[O-])c1 (stereo not drawn) returned iPSC survival up 0, SENP1 inh 1, ABCB6 inh 2 97 and FAS-TE inh -3.
For Nc1ccc(C2CCCc3nonc32)c2nonc12 (stereo not drawn) the results were iPSC survival up -2, SENP1 inh 35*, ABCB6 inh 2 98, FAS-TE inh -5, SENP1 inh conf 51* and SENP1 kinetic 28.
For CC(C)c1cccc(-c2ccc3c(c2)S(=O)(=O)c2cccc(C(=O)NCc4ccccc4Cl)c2C3=O)c1 the results were iPSC survival up 0, SENP1 inh -3, ABCB6 inh 2 82 and FAS-TE inh 8.
Screening COCCSc1ccccc1C(=O)Nc1cc([N+](=O)[O-])ccc1OC returned iPSC survival up 0, SENP1 inh 2, ABCB6 inh 2 95 and FAS-TE inh 31.
Screening CCn1c(N)nc2c1c(=O)n(C)c(=O)n2C returned iPSC survival up -1, SENP1 inh -1, ABCB6 inh 2 96 and FAS-TE inh -6.
`Oc1ccccc1NCC(O)Cn1ccc2ccccc21` (stereo not drawn) gave iPSC survival up 4, SENP1 inh 37*, ABCB6 inh 2 99, FAS-TE inh 4, SENP1 inh conf 5 and SENP1 kinetic 1.
`CCCC1OC(c2cc3c(cc2Cl)OCO3)OCC1CC` (stereo not drawn) gave iPSC survival up 0, SENP1 inh 2, ABCB6 inh 2 96 and FAS-TE inh 24.
`COC(=O)c1c(NC(=O)c2ccccc2)sc(C(=O)c2ccccc2)c1C` gave iPSC survival up 6, SENP1 inh 43*, ABCB6 inh 2 104, FAS-TE inh 23, SENP1 inh conf 24* and SENP1 kinetic 34*.
O=C(Nc1ccc(Cl)cc1)c1ccc2c(c1)S(=O)(=O)c1ccccc1C2=O was read as iPSC survival up 2, SENP1 inh 33*, ABCB6 inh 2 92, FAS-TE inh -4, SENP1 inh conf -22 and SENP1 kinetic -15.
For COc1cc(NC2=Nc3cccc4cccc2c34)cc(OC)c1OC the results were iPSC survival up 0, SENP1 inh 68*, ABCB6 inh 2 96, FAS-TE inh -2, SENP1 inh conf 39* and SENP1 kinetic 22.
`Cc1nc2ccc(NS(=O)(=O)c3ccc(F)cc3F)cc2s1` gave iPSC survival up 0, SENP1 inh 58*, ABCB6 inh 2 96, FAS-TE inh -9, SENP1 inh conf 37* and SENP1 kinetic 29.
Screening CC(C)(C)c1ccc(S(=O)(=O)N(CCCN2CCOCC2)Cc2cccs2)cc1 returned iPSC survival up -1, SENP1 inh -1, ABCB6 inh 2 99 and FAS-TE inh 9.
CCOc1ccc(N2C(=O)C(Cl)=C(Nc3ccccc3O)C2=O)cc1 was read as iPSC survival up 1, SENP1 inh 36*, ABCB6 inh 2 128, FAS-TE inh -21, SENP1 inh conf 28 and SENP1 kinetic 14.
`Cc1cc(C)n2c(SCC(=O)Nc3ncc(C(F)(F)F)cc3Cl)nnc2n1` gave iPSC survival up 0, SENP1 inh -3, ABCB6 inh 2 98 and FAS-TE inh -2.
`Cc1noc(C)c1NC(=O)Nc1ccc2c(c1)C(=O)N([C@H](C)CO)C[C@H](C)[C@@H](CN(C)C(=O)Nc1ccc3c(c1)OCO3)O2` gave iPSC survival up -2, SENP1 inh -2, ABCB6 inh 2 100 and FAS-TE inh -4.
For Cc1noc(C)c1C(=O)OCC(=O)Nc1ccccc1SCC#N the results were iPSC survival up 3, SENP1 inh 44*, ABCB6 inh 2 166, FAS-TE inh -10, SENP1 inh conf 17 and SENP1 kinetic 14.
For CCOc1cc(/C=C2\N=C3CCCCCN3C2=O)ccc1O the results were iPSC survival up 0, SENP1 inh 39*, ABCB6 inh 2 91, FAS-TE inh -5, SENP1 inh conf 56* and SENP1 kinetic 50*.
`CCOc1cc(/C=C2\SC(=O)N=C2N)ccc1O` gave iPSC survival up -2, SENP1 inh 31*, ABCB6 inh 2 104, FAS-TE inh -11, SENP1 inh conf 61* and SENP1 kinetic 46*.
Screening COc1cc(CNC(=O)c2cc3ccccc3oc2=O)cc(OC)c1OC returned iPSC survival up -1, SENP1 inh 2, ABCB6 inh 2 98 and FAS-TE inh -16.
`CCN(CC)C(=O)[C@H]1CC(CC(=O)NCc2ccc(OC)c(OC)c2)C(=O)N2CCc3c([nH]c4ccccc34)[C@]12C` (stereo partly drawn) gave iPSC survival up -2, SENP1 inh 0, ABCB6 inh 2 95 and FAS-TE inh -6.
`CCc1cc2c(N=Nc3c(O)[nH]c4ccccc34)ncnc2s1` gave iPSC survival up 3, SENP1 inh 59*, ABCB6 inh 2 105, FAS-TE inh -10, SENP1 inh conf 4 and SENP1 kinetic -15.
Screening CCN1C(=O)[C@H]2[C@@H](c3ccc(C)cc3)N3C(=O)N(c4cccc(Cl)c4)C(=O)[C@@]3(CC(C)C)[C@H]2C1=O returned iPSC survival up -1, SENP1 inh 4, ABCB6 inh 2 94 and FAS-TE inh 12.
